# Measurements as given in ChEMBL document CHEMBL3769305, “Glucose-functionalized amino-OPEs as biocompatible photosensitizers in PDT” (Eur J Med Chem, 2016).
# Activity calls are given as the source filed them. The calls are words filed in the database; no cut-off is given here.
# Assays:
# HeLa [1] = assay: Phototoxicity against human HeLa cells incubated for 6 hrs followed by UV irradiation at 0.25 J/cm'2 measured after 24 hrs by MTT assay; type: functional
# In short: (§1)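 Cultures at 60–70% confluence were loaded with the photosensitizer for 6 h in medium with 1% FBS and <0.5% DMSO. Medium was then replaced and cells were irradiated with UVA (300–400 nm, 15.9 W/m² at 10 cm), then washed and kept in complete medium for 24 h. Survival was read by MTT (50 µg/mL, 4 h, 542 nm) as % of untreated control OD.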
# HaCaT [2] = assay: Induction of cell morphological changes in human HaCaT cells assessed as appearance of necrotic cells with loss of membrane integrity at 3 to 5 uM after 24 hrs by Hoechst 33258 staining-based phase contrast microscopy in presence of UVA light
# [3] = Dark toxicity against human Hep2 cells assessed as cell survival at 3 uM incubated for 6 hrs measured after 24 hrs by MTT assay; type: cell-based, HEp-2; settings: read-out: Survival
# In short: (§2)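 Cells (HaCaT and HeLa in DMEM, HEp-2 in RPMI, each with 10% FBS, at 37 °C and 5% CO2) were treated at 60–70% confluence. The compound was added from a 10^-3 M DMSO stock in medium with 1% FBS (final DMSO <0.5%) at 3·10^-6 to 2.5·10^-5 M and kept in the dark (6 h per table footnote, 18 h per methods). After 24 h, MTT at 50 µg/mL for 4 h, read at 542 nm as % of control OD.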
# [4] = Drug uptake in endoplasmic reticulum of human HaCaT cells at 1 uM after 6 hrs by ER-tracker dye-based fluorescence microscopy; type: ADME, cell-based
# In short: (§3)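 Cells grown on glass coverslips were incubated with 1×10^-6 M photosensitizer for 6 h at 37 °C, washed twice in PBS and imaged live by fluorescence microscopy. Organelle probes (ER-Tracker, ex 374/em 430 nm; NBD-Golgi, ex 466/em 536 nm) were applied for 30 min at the supplier's concentrations, and their patterns were compared with the compound signal.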
# [5] = Drug uptake in endoplasmic reticulum of human Hep2 cells at 1 uM after 6 hrs by ER-tracker dye-based fluorescence microscopy; type: ADME, cell-based; settings: hep-2, 6 h; in short: as §3
# HaCaT [6] = assay: Induction of cell morphological changes in human HaCaT cells assessed as appearance of apoptotic cells with membrane blebbing at 3 to 5 uM after 24 hrs by Hoechst 33258 staining-based phase contrast microscopy in presence of UVA light
# [7] = Dark toxicity against human HeLa cells assessed as cell survival at 3 uM incubated for 6 hrs measured after 24 hrs by MTT assay; type: cell-based; settings: read-out: Survival; in short: as §2
# HeLa [8] = assay: Induction of necrotic morphological changes in human HeLa cells at LD50 after 24 hrs by Hoechst 33258 staining-based fluorescence microscopy in presence of UVA light; type: functional, cell-based
# HaCaT [9] = assay: Phototoxicity against human HaCaT cells assessed as cell lethality at 3 to 250 uM incubated for 6 hrs followed by UV irradiation at 2 J/cm'2 measured after 24 hrs by MTT assay; type: cell-based; in short: as §1
# [10] = Drug uptake in golgi apparatus of human Hep2 cells at 1 uM after 6 hrs by NBD dye-based fluorescence microscopy; type: ADME, cell-based; settings: hep-2, 6 h; in short: as §3
# HaCaT [11] = assay: Induction of necrotic morphological changes in human HaCaT cells at LD50 after 24 hrs by Hoechst 33258 staining-based fluorescence microscopy in presence of UVA light; type: cell-based
# [12] = Phototoxicity against human Hep2 cells assessed as cell lethality at 3 to 250 uM incubated for 6 hrs followed by UV irradiation at 2 J/cm'2 measured after 24 hrs by MTT assay; type: functional, HEp-2; in short: as §1
# HeLa [13] = assay: Induction of microtubule disruption in human HeLa cells assessed as increase in mitotic index at LD50 after 24 hrs by immunofluorescence assay in presence of UVA light; type: cell-based
# [14] = Dark toxicity against human Hep2 cells assessed as cell survival at 10 uM incubated for 6 hrs measured after 24 hrs by MTT assay; type: cell-based, HEp-2; settings: read-out: Survival; in short: as §2
# [15] = Dark toxicity against human HaCaT cells assessed as cell survival at 3 uM incubated for 6 hrs measured after 24 hrs by MTT assay; type: cell-based; settings: read-out: Survival; in short: as §2
# [16] = Dark toxicity against human HaCaT cells assessed as cell survival at 5 uM incubated for 6 hrs measured after 24 hrs by MTT assay; type: cell-based; settings: read-out: Survival; in short: as §2
# HEp-2 [17] = assay: Induction of cell morphological changes in human Hep2 cells assessed as cell detachment from substrate at 3 to 5 uM after 24 hrs by Hoechst 33258 staining-based phase contrast microscopy in presence of UVA light; type: functional
# [18] = Induction of microtubule disruption in human HaCaT cells at LD50 after 24 hrs by immunofluorescence assay in presence of UVA light; type: cell-based
# [19] = Phototoxicity against human Hep2 cells incubated for 6 hrs followed by UV irradiation at 0.25 J/cm'2 measured after 24 hrs by MTT assay; type: functional, HEp-2; in short: as §1
# HeLa [20] = assay: Induction of apoptotic morphological changes in human HeLa cells at LD50 after 24 hrs by Hoechst 33258 staining-based fluorescence microscopy in presence of UVA light; type: functional, cell-based
# HaCaT [21] = assay: Phototoxicity against human HaCaT cells assessed as appearance of rounded cells at LD50 after 24 hrs by acridine orange/ethidium bromide staining-based assay in presence of 0.25 to 0.5 J/cm'2 UVA light; type: cell-based
# In short: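 Cells (HaCaT, HeLa in DMEM; HEp-2 in RPMI; 10% FBS) at 60–70% confluence were incubated 6 h with 3·10^-6 M photosensitizer (DMSO stock diluted in medium with 1% FBS, final DMSO <0.5%). Medium was replaced and cells were given 0.25 J/cm² UVA (300–400 nm). 24 h later, cells were stained live with 50 µg/ml AO plus 50 µg/ml EtBr in PBS. Within 15 min, 200 cells per condition were scored as living, rounded, apoptotic or necrotic.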
# HaCaT [22] = assay: Induction of morphological changes in human HaCaT cells assessed as nuclear retraction at LD50 after 24 hrs by Hoechst 33258 staining-based fluorescence microscopy in presence of UVA light; type: cell-based
# HeLa [23] = assay: Induction of microtubule disruption in human HeLa cells assessed as appearance of extrapoles at LD50 after 24 hrs by immunofluorescence assay in presence of UVA light; type: cell-based
# HEp-2 [24] = assay: Induction of microtubule disruption in human Hep2 cells assessed as increase in mitotic index at LD50 after 24 hrs by immunofluorescence assay in presence of UVA light; type: cell-based
# [25] = Dark toxicity against human HeLa cells assessed as cell survival at 5 uM incubated for 6 hrs measured after 24 hrs by MTT assay; type: cell-based; settings: read-out: Survival; in short: as §2
# [26] = Induction of singlet-oxygen generation at 5 x 10^-5 M irradiated at 380 nm by uric acid degradation assay; type: physicochemical; settings: 0.38 µM
# [27] = Induction of microtubule disruption in human HaCaT cells assessed as appearance of apoptotic morphology at LD50 after 24 hrs by immunofluorescence assay in presence of UVA light; type: cell-based
# [28] = Induction of singlet-oxygen generation at 5 x 10^-5 M irradiated at 390 nm by uric acid degradation assay; type: physicochemical; settings: 0.39 µM
compound,measurement,setting,value
COc1cc(C#Cc2ccc(C#Cc3cc(OC)c(C#CCO[C@@H]4O[C@H](CO)[C@@H](O)[C@H](O)[C@H]4O)cc3OC)c(N(C)C)c2)c(OC)cc1C#CCO[C@@H]1O[C@H](CO)[C@@H](O)[C@H](O)[C@H]1O,LD50,HeLa [1],3 ×10⁻⁶ M
same,Activity,HaCaT [2],Toxic
same,"viability at 6 h, 3 µM",[3],97.2%
same,Drug uptake,[4],Active
same,Drug uptake,[5],Active
same,Activity,HaCaT [6],Toxic
same,"viability at 6 h, 3 µM",[7],96.4%
same,Activity,HeLa [8],Active
same,mortality,HaCaT [9],> 50%
same,Drug uptake,[10],Active
same,Activity,HaCaT [11],Toxic
same,mortality,[12],>50%
same,Activity,HeLa [13],Active
same,"viability at 6 h, 10 µM",[14],85.6%
same,"viability at 6 h, 3 µM",[15],92.4%
same,"viability at 6 h, 5 µM",[16],91.4%
same,Activity,HEp-2 [17],Active
same,Activity,[18],Toxic
same,LD50,[19],3 ×10⁻⁶ M
same,Activity,HeLa [20],Active
same,Activity,HaCaT [21],Toxic
same,Activity,HaCaT [22],Toxic
same,Activity,HeLa [23],Active
same,Activity,HEp-2 [24],Active
same,"viability at 6 h, 5 µM",[25],95.4%
same,Activity,[26],Active
same,Activity,[27],Toxic
COc1cc(C#Cc2ccc(C#CCO[C@@H]3O[C@H](CO)[C@@H](O)[C@H](O)[C@H]3O)cc2N(C)C)c(OC)cc1C#Cc1ccc(C#CCO[C@@H]2O[C@H](CO)[C@@H](O)[C@H](O)[C@H]2O)cc1N(C)C,LD50,HeLa [1],3 ×10⁻⁶ M
same,Activity,HaCaT [2],Toxic
same,"viability at 6 h, 3 µM",[3],97.7%
same,Drug uptake,[4],Active
same,Drug uptake,[5],Active
same,Activity,HaCaT [6],Toxic
same,"viability at 6 h, 3 µM",[7],96.6%
same,Activity,HeLa [8],Active
same,mortality,HaCaT [9],> 50%
same,Drug uptake,[10],Active
same,Activity,HaCaT [11],Toxic
same,mortality,[12],>50%
same,Activity,[28],Active
same,Activity,HeLa [13],Active
same,"viability at 6 h, 10 µM",[14],80.1%
same,"viability at 6 h, 3 µM",[15],91.5%
same,"viability at 6 h, 5 µM",[16],90.9%
same,Activity,HEp-2 [17],Active
same,Activity,[18],Toxic
same,LD50,[19],3 ×10⁻⁶ M
same,Activity,HeLa [20],Active
same,Activity,HaCaT [21],Toxic
same,Activity,HaCaT [22],Toxic
same,Activity,HeLa [23],Active
same,Activity,HEp-2 [24],Active
same,"viability at 6 h, 5 µM",[25],93.5%
same,Activity,[27],Toxic
